Measured values as given in ChEMBL document CHEMBL1165859, “Synthesis, antiproliferative, acute toxicity and assessment of antiandrogenic activities of some newly synthesized steroidal lactams” (Eur J Med Chem, 2010).
Activity calls are given as the source filed them. No cut-off for these calls is given here.

Legend:
[1] = system: DU-145; assay: Antiproliferative activity against human DU145 cells assessed as growth inhibition after 48 hrs by MTT assay; type: functional, cell-based; settings: DU-145, 48 h
Procedure, shortened: (§1)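 DU-145 cells grown in DMEM with 10% heat-inactivated FBS and streptomycin/penicillin at 37 °C, 5% CO2. Cells seeded at 5×10³/well and left to attach 24 h. Compounds in ethanol, final 0.01, 0.5, 1.0, 2.0 and 5.0 µg/mL, given in triplicate for 48 h. MTT added for 4 h, formazan dissolved in DMSO, A570 read. Viability is A(test)/A(control)×100, mean ± SEM of 3 experiments. IC50 taken from a linear log dose–response fit.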

[2] = system: DU-145; assay: Antiproliferative activity against human DU145 cells assessed as growth inhibition at 0.01 ug/mL after 48 hrs by MTT assay relative to control; type: functional; settings: for inhibition of growth at 0.01 µg/mL: DU-145, 48 h, read-out: GI; procedure, shortened: as §1
[3] = system: DU-145; assay: Antiproliferative activity against human DU145 cells assessed as growth inhibition at 1 ug/mL after 48 hrs by MTT assay relative to control; type: functional; settings: for inhibition of growth at 1 µg/mL: DU-145, 48 h, read-out: GI; procedure, shortened: as §1
[4] = system: DU-145; assay: Antiproliferative activity against human DU145 cells assessed as growth inhibition at 0.5 ug/mL after 48 hrs by MTT assay relative to control; type: functional; settings: for inhibition of growth at 0.5 µg/mL: DU-145, 48 h, read-out: GI; procedure, shortened: as §1
[5] = system: DU-145; assay: Antiproliferative activity against human DU145 cells assessed as growth inhibition at 5 ug/mL after 48 hrs by MTT assay relative to control; type: functional; settings: for inhibition of growth at 5 µg/mL: DU-145, 48 h, read-out: GI; procedure, shortened: as §1
[6] = system: Rattus norvegicus; assay: Antiandrogenic activity in Sprague-Dawley rat assessed as increase of serum testosterone level at 40 mg/kg, ip equimolar dose of finasteride after 6 hrs by ELISA; type: functional
Procedure, shortened: (§2)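 Intact male Sprague Dawley rats (200–250 g), 5 per group. Compounds suspended in olive oil:ethanol (95:5), single intraperitoneal dose equimolar to 40 mg/kg finasteride; controls received vehicle alone. Blood taken by cardiac puncture under diethyl ether anaesthesia 6 h after dosing. Serum testosterone measured by competitive ELISA (T-antibody-coated wells, HRP-T conjugate, 4 h at 37 °C, H2O2 substrate 20 min, H2SO4 stop) at 450 nm. Results are mean ± SEM.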

[7] = system: DU-145; assay: Antiproliferative activity against human DU145 cells assessed as growth inhibition at 2 ug/mL after 48 hrs by MTT assay relative to control; type: functional; settings: for inhibition of growth at 2 µg/mL: DU-145, 48 h, read-out: GI; procedure, shortened: as §1
[8] = system: Rattus norvegicus; assay: Antiandrogenic activity in ip dosed Sprague-Dawley rat assessed as increase of serum testosterone level after 6 hrs by ELISA (reference value: 0.742 +/- 0.07 ng/ml); type: functional; procedure, shortened: as §2
[9] = Cytotoxicity against Balb/C mouse macrophages assessed as cell viability at 5 ug/ml after 24 hrs by MTT assay; type: cell-based, Macrophage; settings: read-out: Activity
[10] = Cytotoxicity against Balb/C mouse macrophages assessed as cell viability after 24 hrs by MTT assay; type: cell-based; settings: Macrophage

Structure (SMILES) | IC50 [1] [µM] | inhibition of growth at 0.01 µg/mL [2] [%] | inhibition of growth at 1 µg/mL [3] [%] | inhibition of growth at 0.5 µg/mL [4] [%] | inhibition of growth at 5 µg/mL [5] [%] | Activity ([6]; route intraperitoneal) [ng/mL] | inhibition of growth at 2 µg/mL [7] [%] | growth inhibition (GI) [2] | growth inhibition (GI) [3] | growth inhibition (GI) [4] | growth inhibition (GI) [5] | Activity [6] | growth inhibition (GI) [7] | Activity [8] [ng/mL] | viability at 24 h, 5 ug/ml [9] [%] | LC50 [10] [µM]
COc1ccc(C(=O)O[C@H]2CC[C@@]3(C)C(=CC[C@@H]4[C@@H]3CC[C@]3(C)NC(=O)CC[C@@H]43)C2)cc1 | 15.1 | 17.4 | 21.3 | 25.2 | 43 | 1.05 | 33.9 |  |  |  |  |  |  |  |  | 
C[C@]12CC[C@H](OC(=O)COc3ccccc3)CC1=CC[C@@H]1[C@@H]2CC[C@]2(C)NC(=O)CC[C@@H]12 |  |  |  |  |  |  |  | inactive | inactive | inactive | inactive | Active | inactive |  |  | 
C[C@]12CC[C@H](OC(=O)c3ccc(N)cc3)CC1=CC[C@@H]1[C@@H]2CC[C@]2(C)NC(=O)CC[C@@H]12 | 7.1 | 30.5 | 45 | 43.4 | 82.4 |  | 48 |  |  |  |  | Active |  |  |  | 
CC(C)(C)NC(=O)[C@H]1CC[C@H]2[C@@H]3CC[C@H]4NC(=O)C=C[C@]4(C)[C@H]3CC[C@]12C [FINASTERIDE] | 3.9 | 5 | 16.5 | 8.83 | 78.5 |  | 36 |  |  |  |  |  |  | 1.26 |  | 
C[C@]12CC[C@H](OC(=O)c3ccccc3)CC1=CC[C@@H]1[C@@H]2CC[C@]2(C)NC(=O)CC[C@@H]12 | 9.5 | 28.1 | 38.8 | 35.7 | 63.6 |  | 45 |  |  |  |  | Active |  |  |  | 
C[C@]12CC[C@H](O)CC1=CC[C@@H]1[C@@H]2CC[C@]2(C)NC(=O)CC[C@@H]12 |  |  |  |  |  |  |  | inactive | inactive | inactive | inactive | Active | inactive |  |  | 
C[C@]12CC[C@H](OC(=O)c3ccc(O)cc3)CC1=CC[C@@H]1[C@@H]2CC[C@]2(C)NC(=O)CC[C@@H]12 | 5.7 | 30.7 | 59.2 | 51.4 | 69.5 |  | 65.6 |  |  |  |  | Active |  |  |  | 
C[C@]12CC[C@H](OC(=O)c3ccc(Cl)cc3)CC1=CC[C@@H]1[C@@H]2CC[C@]2(C)NC(=O)CC[C@@H]12 | 8.3 | 19 | 42.2 | 27.9 | 67.6 |  | 49.4 |  |  |  |  | Active |  |  | 6 | 
C[C@]12CC[C@H](OC(=O)Cc3ccccc3)CC1=CC[C@@H]1[C@@H]2CC[C@]2(C)NC(=O)CC[C@@H]12 | 7.1 |  |  |  | 73.1 |  | 48.3 | inactive | inactive | inactive |  | Active |  |  |  | 26
C[C@]12CC[C@H](OC(=O)c3ccc([N+](=O)[O-])cc3)CC1=CC[C@@H]1[C@@H]2CC[C@]2(C)NC(=O)CC[C@@H]12 | 5.2 | 33.9 | 57.9 | 41.4 | 88.9 |  | 73.5 |  |  |  |  | Active |  |  |  | 
Cc1ccc(C(=O)O[C@H]2CC[C@@]3(C)C(=CC[C@@H]4[C@@H]3CC[C@]3(C)NC(=O)CC[C@@H]43)C2)cc1 | 7.5 | 21.6 | 40.7 | 29.5 | 77 |  | 68.1 |  |  |  |  | Active |  |  |  | 
C[C@]12CC[C@H](OC(=O)CCl)CC1=CC[C@@H]1[C@@H]2CC[C@]2(C)NC(=O)CC[C@@H]12 |  |  |  |  |  | 0.82 |  | inactive | inactive | inactive | inactive |  | inactive |  | 6 | 
